ChEMBL document CHEMBL1139742, “3-(Indol-2-yl)indazoles as Chek1 kinase inhibitors: Optimization of potency and selectivity via substitution at C6” (Bioorg Med Chem Lett, 2006)

How the values were obtained:
[1] = test system: NCI-H1299; assay: Release of NCI-H1299 cells from DNA damage-induced cell cycle arrest by CEA; format: functional, cell-based; conditions: Homo sapiens
How it was run: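 NCI-H1299 lung carcinoma cells were arrested by 16 h camptothecin treatment, then exposed to inhibitor for a further 8 h. Escape into mitosis was read as mitosis-specific nucleolin phosphorylation in an antibody-coated bead-based assay. EC50 came from a 10-point half-log dilution series, averaged over tetraplicate determinations.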

[2] = target: Cyclin-dependent kinase 7 (Homo sapiens, UniProt P50613); assay: Inhibition of Cdk7
[3] = organism: Homo sapiens; assay: Selectivity for Chek1 over Cdk7
[4] = target: T1, Serine/threonine-protein kinase Chk1 (Homo sapiens, UniProt O14757); assay: Inhibition of Chek1
T1 sequence (O14757 whole entry): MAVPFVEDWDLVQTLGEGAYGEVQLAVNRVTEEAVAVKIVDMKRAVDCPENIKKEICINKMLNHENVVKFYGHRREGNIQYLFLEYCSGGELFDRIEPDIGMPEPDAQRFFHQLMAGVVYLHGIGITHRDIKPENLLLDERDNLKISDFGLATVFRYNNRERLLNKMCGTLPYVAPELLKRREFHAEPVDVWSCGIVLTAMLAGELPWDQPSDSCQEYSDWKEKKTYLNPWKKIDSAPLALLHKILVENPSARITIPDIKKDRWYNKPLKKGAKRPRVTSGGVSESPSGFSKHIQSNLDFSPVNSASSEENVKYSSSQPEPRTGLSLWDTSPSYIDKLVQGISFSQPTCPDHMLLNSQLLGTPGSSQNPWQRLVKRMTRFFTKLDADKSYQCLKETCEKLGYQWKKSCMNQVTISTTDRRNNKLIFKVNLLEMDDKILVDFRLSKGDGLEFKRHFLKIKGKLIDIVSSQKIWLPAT

[5] = target: T1, Serine/threonine-protein kinase Chk1; assay: Inhibition of autophosphorylation of Chek1 in NCI-H1299 cells; format: functional, cell-based
How it was run: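 Cyto-blot of Chek1 autophosphorylation with phospho-S296 Chek1 antibody in NCI-H1299 lung carcinoma cells. Cells incubated with inhibitor 2 h, then camptothecin added for a further 4 h. Cellular assay ATP 2.0 mM. 10-point, 3-fold dilution series. IC50 averaged over triplicate determinations.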

Sequence of Cyclin-dependent kinase 7 (P50613 whole entry): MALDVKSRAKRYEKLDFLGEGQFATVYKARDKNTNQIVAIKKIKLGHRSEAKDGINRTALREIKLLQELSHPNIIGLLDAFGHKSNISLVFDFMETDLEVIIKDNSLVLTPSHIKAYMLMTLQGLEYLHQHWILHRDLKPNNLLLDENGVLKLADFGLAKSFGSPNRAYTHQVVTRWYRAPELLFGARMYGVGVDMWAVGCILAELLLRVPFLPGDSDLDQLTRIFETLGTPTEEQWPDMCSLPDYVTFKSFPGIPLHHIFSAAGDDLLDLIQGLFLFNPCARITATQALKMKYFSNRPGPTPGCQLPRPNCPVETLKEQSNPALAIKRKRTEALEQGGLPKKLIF

SMILES	EC50 [1] [µM]	IC50 [2] [µM]	Ratio IC50 [3]	IC50 [4] [µM]	IC50 [5] [µM]	IC50 [1] [µM]
OCc1n[nH]nc1-c1ccc2c(-c3cc4cc(CN5CCCCC5)ccc4[nH]3)n[nH]c2c1	0.69	0.056	190			
CC(=O)N1CCN(Cc2ccc3[nH]c(-c4n[nH]c5cc(-c6nnn[nH]6)ccc45)cc3c2)CC1				0.0023	> 10	> 10
CC(=O)N1CCN(Cc2ccc3[nH]c(-c4n[nH]c5cc(Cl)ccc45)cc3c2)CC1				0.12		
c1ccc2[nH]c(-c3n[nH]c4cc(-c5nnn[nH]5)ccc34)cc2c1				0.027	> 10	> 10
c1cc2[nH]c(-c3n[nH]c4cc(-c5cnsc5)ccc34)cc2cc1CN1CCCCC1	> 10	0.018	1.5	0.012		
c1ccc(-c2ccc3c(-c4cc5cc(CN6CCCCC6)ccc5[nH]4)n[nH]c3c2)cc1	5	7	160	0.045		
c1cnn(-c2ccc3c(-c4cc5cc(CN6CCCCC6)ccc5[nH]4)n[nH]c3c2)c1	> 10	2.3	22	0.11		
NC(=O)c1ccc2c(-c3cc4cc(CN5CCOCC5)ccc4[nH]3)n[nH]c2c1	0.98	1.3		0.012		
CNC(=O)c1ccc2c(-c3cc4cc(CN5CCOCC5)ccc4[nH]3)n[nH]c2c1	0.65	4.9		0.013		
Cn1cc(-c2ccc3c(-c4cc5cc(CN6CCOCC6)ccc5[nH]4)n[nH]c3c2)cn1				0.53		
CC(=O)N1CCN(Cc2ccc3[nH]c(-c4n[nH]c5cc(C#N)ccc45)cc3c2)CC1		0.039		0.017	1	> 10
CC(=O)N1CCN(Cc2ccc3[nH]c(-c4n[nH]c5ccccc45)cc3c2)CC1				0.64		
c1cc(-c2ccc3c(-c4cc5cc(CN6CCOCC6)ccc5[nH]4)n[nH]c3c2)[nH]n1	> 50	0.034	0.58	0.059		
OCc1nn[nH]c1-c1ccc2c(-c3cc4cc(CN5CCC(F)CC5)ccc4[nH]3)n[nH]c2c1	0.34	0.18		0.0003		
COc1cc(-c2ccc3c(-c4cc5cc(CN6CCCCC6)ccc5[nH]4)n[nH]c3c2)ccc1O	0.092	0.31		0.00025		
N#Cc1ccc2c(-c3cc4cc(CN5CCOCC5)ccc4[nH]3)n[nH]c2c1	> 50			0.03		
NCc1nn[nH]c1-c1ccc2c(-c3cc4cc(CN5CCC(F)CC5)ccc4[nH]3)n[nH]c2c1	0.61	0.3		0.00011		
c1cc2[nH]c(-c3n[nH]c4cc(-c5cn[nH]c5)ccc34)cc2cc1CN1CCOCC1	> 50	0.025		0.01		
Cc1cnnn1-c1ccc2c(-c3cc4cc(CN5CCCCC5)ccc4[nH]3)n[nH]c2c1	1.4	0.42	14	0.03		
c1cnn(-c2ccc3c(-c4cc5cc(CN6CCCCC6)ccc5[nH]4)n[nH]c3c2)n1	4.5	0.48	14	0.034		
COC(=O)c1ccc2c(-c3cc4cc(CN5CCOCC5)ccc4[nH]3)n[nH]c2c1	1.93	6.5		0.062		
CN(C)C(=O)c1ccc2c(-c3cc4cc(CN5CCOCC5)ccc4[nH]3)n[nH]c2c1	4	> 100		0.08		
c1csc(-c2ccc3c(-c4cc5cc(CN6CCCCC6)ccc5[nH]4)n[nH]c3c2)n1	2	4	83	0.048		
c1cn(-c2ccc3c(-c4cc5cc(CN6CCCCC6)ccc5[nH]4)n[nH]c3c2)nn1	0.35	0.057	22	0.0026		
